From the RNAGym collection of RNA variant scans (doi:10.1126/science.aae0568)
Fewer inactive variants are shown than the library holds.

B1: tRNA (parent)
chain: GUUCCGUUGGCGUAAUGGUAACGCGUCUCCCUCCUAAGGAGAAGACUGCGGGUUCGAGUCCCGUACGGAACG

Variants of: B1
Assay: yeast fitness relative to wild type (ratio to wild type); higher = fitter; tRNA-Arg(CCU), competitive growth, 37 C, YPD
Outline: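 Variants of the tRNA-Arg(CCU) gene, chemically synthesised with a 3% per-site mutation rate at 69 sites, were placed at the native genomic locus in Saccharomyces cerevisiae. The pooled strains were competed in YPD at 37°C for 24 hours in six parallel replicates. Gene amplicons from the start population and from each end population were read by 100-nucleotide paired-end sequencing. Darwinian fitness relative to wild type came from changes in genotype frequencies; genotypes needed ≥ 100 starting reads, and estimates < 0.5 were set to 0.5.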

Row | Variant | yeast fitness
1 | GUUCCGUUGGCGUAAUGGUAACGCGUCUACCUCCUAAGGAGGAGUCUGCAGGUUCGAGUCCCGUACGGAACG | 0.534
2 | GUUCCGUUGGCGUAAUGGUAACGCGUCUAUCUCCUAAGGAGAAGACUGCGGGUUCGAAUCCCGUACGGAACG | ≤ 0.5
3 | GUUCCGUUGGCGUAAUGGUAACGCGUCGCCCACCUAACGAGAAGACUGCGGGUUCGAGUCCCGUACGGAACG | 0.653
4 | GUUCCGUUGGCGUAAUGGUAACGCGUCUACCUCCUAAGGAGAAGACUGCGGGUUCGUGUCCCGUCCGGAACG | 0.584
5 | GUUCCGUUGGCGUAAUGGUAACGCGUCGCCCUCCGAAGGAGAAGUCUGCGGGUUCGAGUCCCGUACGGAACG | ≤ 0.5
6 | GUUCCGUUGGCGUAAUGGUAACGCGUCUACCUCCUAAGGAGAAGACUGCGGGUUCGUGUGCAGUACGGAACG | ≤ 0.5
7 | GUUCCGUUGGCGUAAUGGUAACGCGUCGCCCUCCUAAGGAGAAGACUGCGGGUUCGAGUCCCGGACGGAACG | 0.628
8 | GUUCCGUUGGCGUAAUGGUAACGCGUCUACCUCCUGAGGAGAAGCCUGCGGGUUCAAGUCCCGUACGGAACG | ≤ 0.5
9 | GUUCCGUUGGCGUAAUGGUAACGCGUCUACCUCCUAAGGAGAAGUCUGCGGGUUCGAGUCCCGUACGGAACG | 0.524
10 | GUUCCGUUGGCGUAAUGGUAACGCGUCUACCUCCUAAGGAGAAGGCUGCGGGUUCGAGUCCCGUACGGAACG | 0.578
11 | GUUCCGUUGGCGUAAUGGUAACGCGUCGCCCUCCUAAGGAGAAGACUGCGGAUUCGAGUCCCGUACGGAACG | 0.681
12 | GUUCCGUUGGCGUAAUGGUAACGCGUCUACCUCCUAUGGAGAAGACUGAGGGUUCGAGUCCCGUACGGAACG | ≤ 0.5
13 | GUUCCGUUGGCGUAAUGGUAACGCGUCUACCUCCUAAGGAGUAGAAUGCGGGUUCGAGUCCCGUACGGAACG | 0.619
14 | GUUCCGUUGGCGUAAUGGUAACGCGUCGCCCUCCUAACGAGAGGACUGCGGGUUCGAGCGCCGUACGGAACG | ≤ 0.5
15 | GUUCCGUUGGCGUAAUGGUAACGCGUCGCCCUCCUAAAGGGAAGACUGCGGGUUCAAGUCCUGUACGGAACG | ≤ 0.5
16 | GUUCCGUUGGCGUAAUGGUAACGCGUCGCCCUCCUAAGGAGAAGACUGCGGGUUCGAGUCCUGUAGGGAACG | 0.568
17 | GUUCCGUUGGCGUAAUGGUAACGCGUCUACCUCCUAUGGAGAAGACUGCGGGUUCGAGUCCCGUACGGAACG | ≤ 0.5
18 | GUUCCGUUGGCGUAAUGGUAACGCGUCUACCUCCUCAGGAGAAGACUGCGGGUUCGAAUCCCGUACGGAACG | ≤ 0.5
19 | GUUCCGUUGGCGUAAUGGUAACGCGUCUACCUCCUAAGGAGAAGACUGCGGGUUCGAGUCCCGUACGGGACG | 0.6
20 | GUUCCGUUGGCGUAAUGGUAACGCGUCGCCCUCCUAAGCAGAAGACUGCGGGUUGGAGUCCCGUACGGAACG | ≤ 0.5
21 | GUUCCGUUGGCGUAAUGGUAACGCGUCUACCUCCUAAGGGGAGGACUGCGGGUUUGAGUCUCGUAGGGAACG | ≤ 0.5
22 | GUUCCGUUGGCGUAAUGGUAACGCGUCUACCUCCUCAGGAGAAGACUGCGGGUUCGAGUCCCGUACGGAACG | 0.634
23 | GUUCCGUUGGCGUAAUGGUAACGCGUCUACCUCCUAAGGAGGAGACUGCGGGUUCGCGUCCCGUACGGAACG | 0.592
24 | GUUCCGUUGGCGUAAUGGUAACGCGUCUACCUCCUAAGGAGAAGUCUGCGGGUUCGAGCCCCGUACGGAACG | 0.721
25 | GUUCCGUUGGCGUAAUGGUAACGCGUCGCCCUCCUAAGGAGAAGACUAGUGGUUCGAGUCCCGUACGGAACG | 0.611

Row | Variant | yeast fitness
26 | GUUCCGUUGGCGUAAUGGUAACGCGUCUAACUCCUAAGGAGAAGACUGCGGGUUCGACUCCUGUACGGAACG | 0.565
27 | GUUCCGUUGGCGUAAUGGUAACGCGUCUAACUCCUAAGGAGAAGACUGCGGGUUCGAAUCCCGUACGGAACG | ≤ 0.5
28 | GUUCCGUUGGCGUAAUGGUAACGCGUCGCCCUCCUAAGGAGAAGACUGCGGGUUCGAGUCCCGUAUGGAACG | 0.778
29 | GUUCCGUUGGCGUAAUGGUAACGCGUCUACCUCCUCAGGAGAAGACUGCGGGUUCGAGUCCCGUACGAAACG | ≤ 0.5
30 | GUUCCGUUGGCGUAAUGGUAACGCGUCGCCCUCCUAAGGAGAAGACUGCCGGUUCGAGUCCCGUACGGAACG | 0.637
31 | GUUCCGUUGGCGUAAUGGUAACGCGUCUAGCUCCUAAGGAGAAGACUGCCGGUUCGAGUCCCGUGCGGAACG | ≤ 0.5
32 | GUUCCGUUGGCGUAAUGGUAACGCGUCUACCUCCUCAGGAGAAGACUGCGGCUUCGAGUCCCGUACGGAACG | 0.545
33 | GUUCCGUUGGCGUAAUGGUAACGCGUCUACCUCCUAAGGAGAUGACUGCGGGUUCGCGUCCCGUACGGAACG | 0.642
34 | GUUCCGUUGGCGUAAUGGUAACGCGUCUACCUCCUUAGGAGAAGACUGCGGGUUCGAGUCUCGUACAUAACG | ≤ 0.5
35 | GUUCCGUUGGCGUAAUGGUAACGCGUCGCCCCCCUAAGGAGAAGACUGGGGCUUCGAGUCCCGUACGGAACG | ≤ 0.5
36 | GUUCCGUUGGCGUAAUGGUAACGCGUCUACCUCCUAAGGAGGAGACUGCGGGUUCGAGUCCCAUACGGAACG | ≤ 0.5
37 | GUUCCGUUGGCGUAAUGGUAACGCGUCUACCUCCUACGGAGCAGACUGCAGGUUCGAGUCCCGUACGGAACG | ≤ 0.5
38 | GUUCCGUUGGCGUAAUGGUAACGCGUCUACCUCCUAAGGAGGAGUCUGCAGGUUCGAGUACCGUACGGAACG | ≤ 0.5
39 | GUUCCGUUGGCGUAAUGGUAACGCGUCGCCCACCUAAGGAGAAGACUGCGGGUUCGAGUCCCGUACGGAACG | 0.678
40 | GUUCCGUUGGCGUAAUGGUAACGCGUCUACCUCCUAAGGAGAAGCCUGUGGGUUCGAGUCCCGUAUGGAACG | ≤ 0.5
41 | GUUCCGUUGGCGUAAUGGUAACGCGUCUACCUCCUAAGGAGGAGACUGCGGGUUCGAGUCGCGUACGGAACG | 0.533
42 | GUUCCGUUGGCGUAAUGGUAACGCGUCUACCUCCUAAGGAGAAGACUGCGGGUUCGUGUCCUGUACGGAACG | ≤ 0.5
43 | GUUCCGUUGGCGUAAUGGUAACGCGUCUAUCUCCUAAGGAGAAGACUGCGGGUUCGAGUCCGGAACGGAACG | 0.553
44 | GUUCCGUUGGCGUAAUGGUAACGCGUCUACCUCCUAAGGAGUAGAAUGCGGGUUCGAGUCCCAUACGGAACG | ≤ 0.5
45 | GUUCCGUUGGCGUAAUGGUAACGCGUCUACCUCCUAGGGAGAAGACUGCGGGUUCGAAUCCCGUACGGAACG | ≤ 0.5
46 | GUUCCGUUGGCGUAAUGGUAACGCGUCUACCUCCUAAGGAGAAGACUGCGGGUUCGCGUCCCGUACGGAACG | 0.555
47 | GUUCCGUUGGCGUAAUGGUAACGCGUCGCCCUCCUAAGGACAAGACUGCGGGUUCAAGUCCCGUACGGAACG | 0.562
48 | GUUCCGUUGGCGUAAUGGUAACGCGUCGCCCUCCUAAAGGGAAGACUGCGGGUUCAAGUCCCGUACGGAACG | 0.626
49 | GUUCCGUUGGCGUAAUGGUAACGCGUCGCCCACCUAACGAGAGGACUGCGGGUUCGAGUCCCGUACGGAACG | 0.551
50 | GUUCCGUUGGCGUAAUGGUAACGCGUCGCCCUCCUAAGGAGAAGACUGCGCGUUCGAGUCCCGAAUGGAACG | ≤ 0.5

Row | Variant | yeast fitness
51 | GUUCCGUUGGCGUAAUGGUAACGCGUCUAUCUCCUUAGGAGAAGACUGCGGGUUCGAGUCCCGUACGGACCG | ≤ 0.5
52 | GUUCCGUUGGCGUAAUGGUAACGCGUCGCCCUCCUAAGGAGAAGACUGCGGGUUCGAGUCCUGUACGGAACG | 0.737
53 | GUUCCGUUGGCGUAAUGGUAACGCGUCGCCCUCCUAAGGAGAAGACUGCGAGUUCGAGUCCGGUACGGAACG | ≤ 0.5
54 | GUUCCGUUGGCGUAAUGGUAACGCGUCUACCUCCUCAGGAGAAGACUGCGGGUUUGAGUCACGUACGGAACG | ≤ 0.5
55 | GUUCCGUUGGCGUAAUGGUAACGCGUCGCCCUCCUAAGGACAAGACUGCGGGUUCGAGUCCCGUACGGAACG | 0.551
56 | GUUCCGUUGGCGUAAUGGUAACGCGUCUACCUCCUAAGGAGAGGACUGCGGGUUCGAGUCCCGUACGGAACG | 0.645
57 | GUUCCGUUGGCGUAAUGGUAACGCGUCUACCUCCUAAGGAGAUGACUGCGGGUUCGAGUCCCGUACGGAACG | 0.585
58 | GUUCCGUUGGCGUAAUGGUAACGCGUCUAUCUCCUAAGGAGAAGACUGUGGGUUCGAGUCCCGUACGGAACG | ≤ 0.5
59 | GUUCCGUUGGCGUAAUGGUAACGCGUCUAGCUCCUAAGGAGAAGACUGCCGGUUCGAGUCCCGUACGGAACG | ≤ 0.5
60 | GUUCCGUUGGCGUAAUGGUAACGCGUCGCCCUCCUAAGGAGAAGACUGCGGGUUCGAGUCCCGUACAGAACG | 0.69
61 | GUUCCGUUGGCGUAAUGGUAACGCGUCUACCUCCUAGGGAGAAGACUGCGGGUUCGGGUCCCGUACCGUACG | ≤ 0.5
62 | GUUCCGUUGGCGUAAUGGUAACGCGUCUAGCUCCUCAGGAGAACACUGCGCGUUCGAGUCCCGUACGGAACG | ≤ 0.5
63 | GUUCCGUUGGCGUAAUGGUAACGCGUCGCCCUCCUAAGGAGAAGACUGCGCGUUCGAGUCCCGAAUGGCACG | 0.583
64 | GUUCCGUUGGCGUAAUGGUAACGCGUCUACCUCCUAAGGAGGAGACUGCGGGUUCGAGUCCCGUACGGAUCG | 0.582
65 | GUUCCGUUGGCGUAAUGGUAACGCGUCUACCUCCUAAGGGGAAGACUGCGGGUUUGAGUCCCGUACGGAACG | ≤ 0.5
66 | GUUCCGUUGGCGUAAUGGUAACGCGUCGCCCUCCUAAGGAGAAGACUACGGGUUCGAGUCCCGUACCGGACG | ≤ 0.5
67 | GUUCCGUUGGCGUAAUGGUAACGCGUCGCCCUCCUAAGGAGAAGACUGCCGGUUCGUGUCCAGUACGGAACG | 0.619
68 | GUUCCGUUGGCGUAAUGGUAACGCGUCUAACUCCUAAGGAGAAGACUGCGGGUUCGAGUCCCGUACGGAACG | 0.591
69 | GUUCCGUUGGCGUAAUGGUAACGCGUCGCCCUCCUAAAGAGAAGACUGCGGGUUCGCGUCCCGUACGGAACG | ≤ 0.5
70 | GUUCCGUUGGCGUAAUGGUAACGCGUCUACCUCCUAAGGUGAAGCCUGAGGGUUCGGGUCCCGUACGGAACG | 0.574
71 | GUUCCGUUGGCGUAAUGGUAACGCGUCGCCCUCCUAAGGAGAAGACCGCGGGUUCGAGUCCCGUACGGAACG | 0.824
72 | GUUCCGUUGGCGUAAUGGUAACGCGUCGCCCUCCUAAGGAGAAGACUGCUGGUUCGAGUGCCGUACGGAACG | ≤ 0.5
73 | GUUCCGUUGGCGUAAUGGUAACGCGUCUACCUCCUAAGGAGGAGACUGCGGGUUCGAGUCCCGUACGGAACG | 0.672
74 | GUUCCGUUGGCGUAAUGGUAACGCGUCUACCUCCUAAGGAGCAGACUGCGGGUUCGAGUCCCGUACGGAACG | 0.662
75 | GUUCCGUUGGCGUAAUGGUAACGCGUCUAACUCCUAAGGAGAAGACUGCAGGUUCGAGUCCCGUACGGACCG | ≤ 0.5
